Measured values as given in ChEMBL document CHEMBL2010655, “Chemical constituents from the aerial parts of Aster koraiensis with protein glycation and aldose reductase inhibitory activities” (J Nat Prod, 2012).

How the values were obtained:
[1] = biological target: Aldo-keto reductase family 1 member B1 (Rattus norvegicus, UniProt P07943); experiment: Inhibition of Sprague-Dawley rat lens aldose reductase
[2] = Inhibition of advanced glycation end-products formation after 14 days by spectrofluorimetry; format: physicochemical
In short: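 Glycation end-product formation measured by an established literature method. Fluorescent reaction products read spectrofluorometrically after a 14-day incubation. Aminoguanidine served as the positive control. Triplicate experiments, reported as mean ± SD. IC50 calculated from the dose–inhibition curve.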

Row | IC50 [1] [µM] | IC50 [2] [µM] | Compound
1 | 2.3 | 6.4 | O=C(/C=C/c1ccc(O)c(O)c1)O[C@H]1[C@H](O)C[C@](O)(C(=O)O)C[C@H]1OC(=O)/C=C/c1ccc(O)c(O)c1
2 | > 30 | > 50 | C=CCCCCC/C=C/[C@H](O)C#CC#C[C@@H](O)[C@H](C)O [GYMNASTERKOREAYNE E]
3 | 0.32 | 9 | O=c1c(O[C@@H]2OC[C@H](O)[C@H](O)[C@H]2O)c(-c2ccc(O)c(O)c2)oc2cc(O)cc(O)c12 [GUAJAVERIN]
4 | 4.4 | 9.2 | O=c1c(O[C@@H]2O[C@H](CO)[C@@H](O)[C@H](O)[C@H]2O)c(-c2ccc(O)c(O)c2)oc2cc(O)cc(O)c12 [ISOQUERCETIN]
5 | > 30 | > 50 | CC1=CC[C@H](O)[C@]2(C)[C@H]1[C@@H](O[C@@H]1O[C@H](CO)[C@@H](O)[C@H](O)[C@H]1O)[C@H](C(C)(C)O)C[C@H]2OC(=O)/C=C/c1ccc(O)cc1
6 | > 30 | > 50 | C=C(CO[C@@H]1O[C@H](CO)[C@@H](O)[C@H](O)[C@H]1O)[C@H]1Oc2cc(C(C)=O)c(O)cc2[C@@H]1OC
7 | > 30 | > 50 | CC[C@H](CC[C@@H](C)[C@H]1CC[C@H]2[C@@H]3CC=C4C[C@@H](O[C@@H]5O[C@H](CO)[C@@H](O)[C@H](O)[C@H]5O)CC[C@]4(C)[C@H]3CC[C@]12C)C(C)C [SITOGLUSIDE]
8 | > 30 | > 50 | CC1=CC[C@@H](O)[C@]2(C)[C@@H](OC(=O)/C=C/c3ccc(O)cc3)C[C@@H](C(C)C)[C@@H](O[C@@H]3O[C@H](CO)[C@@H](O)[C@H](O)[C@H]3O)[C@@H]12
9 | > 30 | > 50 | C/C=C/C#CC#CCCCO[C@@H]1O[C@H](CO)[C@@H](O)[C@H](O)[C@H]1O
10 | – | 6.6 | O=C(/C=C/c1ccc(O)c(O)c1)O[C@@H]1C[C@](O)(C(=O)O)C[C@@H](OC(=O)/C=C/c2ccc(O)c(O)c2)[C@H]1O
11 | 9.3 | 44.4 | COc1cc(-c2oc3cc(O)cc(O)c3c(=O)c2O[C@@H]2O[C@H](CO)[C@@H](O)[C@H](O)[C@H]2O)ccc1O (stereo in doubt; 7)
12 | – | > 50 | CC(/C=C1\SC(=S)N(CC(=O)O)C1=O)=C\c1ccccc1
13 | 0.95 | > 50 | O=C(/C=C/c1ccc(O)c(O)c1)O[C@@H]1C[C@](O)(C(=O)O)C[C@@H](O)[C@H]1O [CHLOROGENIC ACID]
14 | 11.3 | > 50 | C[C@@H]1O[C@@H](OC[C@H]2O[C@@H](Oc3c(-c4ccc(O)cc4)oc4cc(O)cc(O)c4c3=O)[C@H](O)[C@@H](O)[C@@H]2O)[C@H](O)[C@H](O)[C@H]1O [NICOTIFLOROSIDE]
15 | 12.1 | > 50 | COc1cc(-c2oc3cc(O)cc(O)c3c(=O)c2O[C@@H]2O[C@H](CO[C@@H]3O[C@@H](C)[C@H](O)[C@@H](O)[C@H]3O)[C@@H](O)[C@H](O)[C@H]2O)ccc1O [NARCISSIN]
16 | > 30 | > 50 | C=CCc1ccc(O[C@@H]2O[C@H](CO)[C@@H](O)[C@H](O)[C@H]2O)c(OC)c1 [CITRUSIN C]

Row | Compound | IC50 [1] [µM] | IC50 [2] [µM]
17 | C/C=C/C#CC#C[C@H](O)CCO [GYMNASTERKOREAYNE A] | > 30 | > 50
18 | CC[C@H](/C=C/[C@@H](C)[C@H]1CC[C@H]2C3=CC[C@H]4C[C@@H](O)CC[C@]4(C)[C@H]3CC[C@]12C)C(C)C | > 30 | > 50
19 | N=C(N)NN [PIMAGEDINE] | > 30 | 966
